Active and inactive are the calls of the source. The rule behind the calls is not given here.
What was measured:
[1] = (§1) Acute toxicity in po dosed albino CFW mouse assessed as mortality measured over 48 hrs; format: organism-based; conditions: albino CFW, in vivo
[2] = (§2) Acute toxicity in ip dosed albino CFW mouse assessed as mortality measured over 48 hrs; format: organism-based; conditions: albino CFW, in vivo
Mus musculus [3] = assay: Antidepressant activity in CFW mouse assessed as reversal of reserpine-induced hypothermia by measuring temperature index at 0.16 mmol/kg, sc measured every 30 mins up to 1.5 hrs; format: functional
Mus musculus [4] = assay: Antiparkinsonian activity in CFW mouse assessed as reversal of reserpine-induced catalepsy at 0.16 mmol/kg, sc measured every 30 mins up to 1.5 hrs; format: functional, organism-based
Mus musculus [5] = assay: Antidepressant activity in CFW mouse assessed as reversal of reserpine-induced hypothermia by measuring temperature index at 0.20 mmol/kg, sc measured every 30 mins up to 1.5 hrs; format: functional, organism-based
Mus musculus [6] = assay: Antiparkinsonian activity in CFW mouse assessed as reversal of reserpine-induced catalepsy at 0.20 mmol/kg, sc measured every 30 mins up to 1.5 hrs; format: functional, organism-based
Mus musculus [7] = assay: as §1; format: organism-based; conditions: in vivo, 48 h
Mus musculus [8] = assay: as §2; format: organism-based; conditions: in vivo, 48 h
Mus musculus [9] = assay: Antidepressant activity in CFW mouse assessed as reversal of reserpine-induced hypothermia by measuring temperature index at 0.03 mmol/kg, sc measured every 30 mins up to 1.5 hrs; format: functional
Outline: (§3)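 Groups of five CFW mice received reserpine 4 mg/kg sc. After 2.5 h, rectal temperature was taken. The temperature index (TI) is the sum of the group's mean changes from its mean initial temperature at 30, 60 and 90 min. Scoring: 0 = no effect, 1 = TI 5–10, 2 = TI >10. A run was repeated if the reserpine control TI fell outside −5 to −15.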

Mus musculus [10] = assay: Antidepressant activity in CFW mouse assessed as reversal of reserpine-induced hypothermia by measuring temperature index at 0.07 mmol/kg, sc measured every 30 mins up to 1.5 hrs; format: functional
Mus musculus [11] = assay: Antiparkinsonian activity in CFW mouse assessed as reversal of reserpine-induced catalepsy at 0.15 mmol/kg, sc measured every 30 mins up to 1.5 hrs; format: functional, organism-based
Mus musculus [12] = assay: Antidepressant activity in CFW mouse assessed as reversal of reserpine-induced hypothermia by measuring temperature index at 0.13 mmol/kg, sc measured every 30 mins up to 1.5 hrs; format: functional, organism-based
Mus musculus [13] = assay: Antiparkinsonian activity in CFW mouse assessed as reversal of reserpine-induced catalepsy at 0.13 mmol/kg, sc measured every 30 mins up to 1.5 hrs; format: functional, organism-based
Rattus norvegicus [14] = assay: Antiparkinsonian activity in Wistar rat assessed as reversal of reserpine-induced catalepsy at 0.13 mmol/kg, po measured every 30 mins up to 1.5 hrs; format: functional, organism-based
Mus musculus [15] = assay: Antidepressant activity in CFW mouse assessed as reversal of reserpine-induced hypothermia by measuring temperature index at 0.15 mmol/kg, sc measured every 30 mins up to 1.5 hrs; format: functional
Mus musculus [16] = assay: Antidepressant activity in CFW mouse assessed as reversal of reserpine-induced hypothermia by measuring temperature index at 0.05 mmol/kg, sc measured every 30 mins up to 1.5 hrs; format: functional, organism-based
Mus musculus [17] = assay: Antiparkinsonian activity in CFW mouse assessed as reversal of reserpine-induced catalepsy at 0.05 mmol/kg, sc measured every 30 mins up to 1.5 hrs; format: functional, organism-based
Mus musculus [18] = assay: Antiparkinsonian activity in CFW mouse assessed as reversal of reserpine-induced catalepsy at 0.07 mmol/kg, sc measured every 30 mins up to 1.5 hrs; format: functional, organism-based
Outline: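 Groups of five CFW mice were given reserpine 4 mg/kg sc, and catalepsy was assessed 2.5 h later. Reversal was scored 0–5: 0 no effect, 1 marginal, 2 significant, 3 marked, 4 approaching complete, 5 complete reversal.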

Rattus norvegicus [19] = assay: Antiparkinsonian activity in Wistar rat assessed as reversal of reserpine-induced catalepsy at 0.14 mmol/kg, po measured every 30 mins up to 1.5 hrs; format: functional, organism-based
Mus musculus [20] = assay: Antidepressant activity in CFW mouse assessed as reversal of reserpine-induced hypothermia by measuring temperature index at 0.11 mmol/kg, sc measured every 30 mins up to 1.5 hrs; format: functional, organism-based
Mus musculus [21] = assay: Antiparkinsonian activity in CFW mouse assessed as reversal of reserpine-induced catalepsy at 0.11 mmol/kg, sc measured every 30 mins up to 1.5 hrs; format: functional, organism-based
Mus musculus [22] = assay: Antidepressant activity in CFW mouse assessed as reversal of reserpine-induced hypothermia by measuring temperature index at 0.32 mmol/kg, sc measured every 30 mins up to 1.5 hrs; format: functional, organism-based
Mus musculus [23] = assay: Antiparkinsonian activity in CFW mouse assessed as reversal of reserpine-induced catalepsy at 0.32 mmol/kg, sc measured every 30 mins up to 1.5 hrs; format: functional, organism-based
Mus musculus [24] = assay: Antidepressant activity in CFW mouse assessed as reversal of reserpine-induced hypothermia by measuring temperature index at 0.09 mmol/kg, sc measured every 30 mins up to 1.5 hrs; format: functional; outline: as §3

SMILES: Cl.NC1CC2CC3CC(C2)C1C3 (stereo unspecified)
- LD50 at 48 h [1]: 3200 µmol/kg
- LD50 at 48 h [2]: 800 µmol/kg
- Activity (Mus musculus [3]): inactive
- Activity (Mus musculus [4]): inactive

SMILES: CN(C)CC1(O)CC2CC3CC(C2)C1C3.Cl (stereo unspecified)
- LD50 at 48 h [1]: 1600 µmol/kg
- LD50 at 48 h [2]: 1200 µmol/kg
- Activity (Mus musculus [5]): inactive
- Activity (Mus musculus [6]): inactive

SMILES: Cl.c1ccc(CCNC2CC3CC4CC(C3)C2C4)cc1 (stereo in doubt; 13)
- LD50 (Mus musculus [7]): 0.5 mmol/kg
- LD50 (Mus musculus [8]): 0.2 mmol/kg
- Activity (Mus musculus [9]): 5

SMILES: CN1CCN(CC2(O)CC3CC4CC(C3)C2C4)CC1.Cl (stereo unspecified)
- LD50 at 48 h [1]: 2400 µmol/kg
- LD50 at 48 h [2]: 900 µmol/kg
- Activity (Mus musculus [10]): 5
- Activity (Mus musculus [11]): inactive

SMILES: CN(C)CC12CC3CC(CC(C3)C1Br)C2.Cl (stereo unspecified)
- LD50 at 48 h [1]: 1300 µmol/kg
- LD50 at 48 h [2]: 500 µmol/kg
- Activity (Mus musculus [12]): inactive
- Activity (Mus musculus [13]): inactive
- Activity (Rattus norvegicus [14]): Active

SMILES: CN1CCN(CC23CC4CC(CC(C4)C2O)C3)CC1.Cl (stereo unspecified)
- LD50 at 48 h [1]: 1200 µmol/kg
- LD50 at 48 h [2]: 900 µmol/kg
- Activity (Mus musculus [15]): 5
- Activity (Mus musculus [11]): inactive

SMILES: O=C(O)/C=C\C(=O)O.c1ccc(CNCC2CC3CC4CC(C3)C2C4)cc1 (stereo unspecified)
- LD50 at 48 h [1]: 500 µmol/kg
- LD50 at 48 h [2]: 200 µmol/kg
- Activity (Mus musculus [16]): inactive
- Activity (Mus musculus [17]): inactive

SMILES: CNCC12CC3CC(CC(C3)C1c1ccccc1)C2.Cl (stereo unspecified)
- Activity (Mus musculus [10]): 5
- Activity (Mus musculus [18]): inactive
- Activity (Rattus norvegicus [19]): inactive

SMILES: CNC1CC2CC3CC(C2)C1C3.Cl (stereo unspecified)
- LD50 at 48 h [1]: 2000 µmol/kg
- LD50 at 48 h [2]: 700 µmol/kg
- Activity (Mus musculus [5]): inactive
- Activity (Mus musculus [6]): Active

SMILES: Cl.OCCNC1CC2CC3CC(C2)C1C3 (stereo unspecified)
- LD50 at 48 h [1]: 2600 µmol/kg
- LD50 at 48 h [2]: 600 µmol/kg
- Activity (Mus musculus [20]): inactive
- Activity (Mus musculus [21]): inactive

SMILES: CNCC1(O)CC2CC3CC(C2)C1C3.O=C(O)/C=C\C(=O)O (stereo unspecified)
- LD50 at 48 h [1]: 3900 µmol/kg
- LD50 at 48 h [2]: 1900 µmol/kg
- Activity (Mus musculus [22]): inactive
- Activity (Mus musculus [23]): inactive

SMILES: Cl.c1ccc(CCNC2CC3CC4CC(C3)C2C4)cc1 (stereo in doubt; 12)
- LD50 at 48 h [1]: 1000 µmol/kg
- LD50 at 48 h [2]: 300 µmol/kg
- Activity (Mus musculus [24]): 5
